Assays:
[1] = target: Beta-1 adrenergic receptor (Cavia porcellus) (UniProt B0FL73)
[2] = species on record: Homo sapiens; assay: Compound was evaluated for the secretion of [14C]- Serotonin (Antisecretory activity); type: functional
Outline: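 [14C]serotonin release measured in the same U46619-challenged washed human platelet samples as aggregation: supernatant radioactivity after 10000g 30 s spin, scintillation counting, relative to total after lysis; net U46619-evoked release as % of total; IC50 from % inhibition of maximal release vs log concentration; mean ± SEM, ≥3 preparations.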

[3] = species on record: Homo sapiens; assay: Compound was evaluated for the inhibition of U-46,619-induced human platelet aggregation (Antiaggregatory activity); type: functional
Outline: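 Washed human platelets (ACD blood from aspirin-free donors, apyrase-washed, resuspended in calcium-containing modified Tyrode's pH 7.4, 3×10^8/mL) preincubated with vehicle or drug 3 min at 37 °C, then challenged with the minimum U46619 dose (0.8-2.0 μM) giving maximal irreversible aggregation; turbidometric readout ≥2 min; IC50 from % inhibition vs log concentration plots; mean ± SEM, 3-4 donors.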

[4] = target: Beta-2 adrenergic receptor (Cavia porcellus) (UniProt Q8K4Z4)
Sequence of Beta-2 adrenergic receptor (Cavia porcellus) (Q8K4Z4 whole entry, looked up): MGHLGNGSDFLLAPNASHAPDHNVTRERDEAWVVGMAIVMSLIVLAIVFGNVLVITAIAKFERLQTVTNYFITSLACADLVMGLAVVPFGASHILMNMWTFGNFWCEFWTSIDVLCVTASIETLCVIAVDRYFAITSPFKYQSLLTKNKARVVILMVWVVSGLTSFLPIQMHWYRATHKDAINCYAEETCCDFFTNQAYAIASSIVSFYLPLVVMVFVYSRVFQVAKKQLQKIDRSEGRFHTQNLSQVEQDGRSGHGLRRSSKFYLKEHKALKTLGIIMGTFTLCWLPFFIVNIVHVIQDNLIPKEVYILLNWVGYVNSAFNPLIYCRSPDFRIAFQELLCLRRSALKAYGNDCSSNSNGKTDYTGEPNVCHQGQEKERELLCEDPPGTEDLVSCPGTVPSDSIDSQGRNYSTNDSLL

Sequence of Beta-1 adrenergic receptor (Cavia porcellus) (B0FL73 1-467): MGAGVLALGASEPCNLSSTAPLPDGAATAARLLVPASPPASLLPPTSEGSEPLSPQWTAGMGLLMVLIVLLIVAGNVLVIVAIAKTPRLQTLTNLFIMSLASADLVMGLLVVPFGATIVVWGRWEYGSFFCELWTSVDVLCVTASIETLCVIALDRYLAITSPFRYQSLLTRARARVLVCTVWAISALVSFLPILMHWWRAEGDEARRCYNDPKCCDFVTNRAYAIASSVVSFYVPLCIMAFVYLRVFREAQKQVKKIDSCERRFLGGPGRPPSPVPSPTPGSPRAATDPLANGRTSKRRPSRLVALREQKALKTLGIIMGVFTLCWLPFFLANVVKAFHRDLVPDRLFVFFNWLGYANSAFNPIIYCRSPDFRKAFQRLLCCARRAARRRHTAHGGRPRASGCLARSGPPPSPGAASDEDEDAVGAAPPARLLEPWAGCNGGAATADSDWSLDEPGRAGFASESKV

| Compound | pD2 [1] | IC50 [2] [µM] | IC50 [3] [µM] | pD2 [4] |
| --- | --- | --- | --- | --- |
| COc1cc(CC2c3cc(O)c(O)cc3CCN2CCCl)cc(OC)c1OC (stereo not drawn) | 4.88 | 162 | 86.6 | 5.34 |
| COc1cc(C[C@@H]2NCCc3cc(O)c(O)cc32)cc(OC)c1OC | 7.26 | 24.5 | 19.3 | 7.23 |
| COc1cc(CC2c3cc(O)c(O)cc3CCN2CCO)cc(OC)c1OC (stereo not drawn) | 5.35 | 116 | 71.6 | 5.73 |
| COc1cc(C[C@H]2NCCc3cc(O)c(O)cc32)cc(OC)c1OC | 5.58 | 0.55 | 0.71 | 5.63 |
| COc1cc(CC2c3cc(O)c(O)cc3CCN2C)cc(OC)c1OC (stereo not drawn) | 5.89 | – | – | 6.05 |
| COc1cc(CC2NCCc3cc(O)c(O)cc32)cc(OC)c1OC (stereo not drawn) | 7.1 | – | – | 6.96 |
| COc1cc(CC2c3cc(O)c(O)cc3CCN2Cc2ccccc2)cc(OC)c1OC (stereo not drawn) | 4.34 | 96.5 | 21.2 | 5.34 |
| COc1cc(CC2c3cc4c(cc3CCN2CCCl)OS(=O)O4)cc(OC)c1OC (stereo not drawn) | 5.24 | 166 | 64.2 | 5.58 |
